# SENP8 block-1: blocks the human protease SENP8; 330,000 compounds, 1.2% hits; Q96LD8; inhibition, % at 10 µM; purified SENP8, Z-RLRGG-aminoluciferin cleavage, luminescence; in the data active = inhibition above about 50%
# Target sequence (Q96LD8 whole entry, looked up): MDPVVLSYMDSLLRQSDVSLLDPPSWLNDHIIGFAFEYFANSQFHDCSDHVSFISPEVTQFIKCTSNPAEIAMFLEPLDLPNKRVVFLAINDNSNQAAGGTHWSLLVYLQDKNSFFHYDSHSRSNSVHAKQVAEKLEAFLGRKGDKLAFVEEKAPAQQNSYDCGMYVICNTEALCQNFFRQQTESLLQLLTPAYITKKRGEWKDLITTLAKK
# SENP6 block: SENP6 protease inhibition; Q9GZR1; inhibition, % at 10 µM; Recombinant SENP6 catalytic domain, aminoluciferin luminescence; AID 2599; 330,000 compounds, 1.8% hits;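 active = inhibition above about 50% at the single tested dose, limit read from the data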;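 note: plate controls were DMSO wells with enzyme for no effect and DMSO wells lacking enzyme for full effect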
# SENP7 block: inhibitors of human SENP7 protease; recombinant SENP7, Z-RLRGG-aminoluciferin luminescence, 40 min; AID 434973; 330,000 compounds, 1.5% hits; inhibition, % at 5 µM; Q9BQF6;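 active = inhibition above about 50% at the single test dose, limit read from the data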;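 note: plate controls were DMSO with enzyme for no effect and no enzyme buffer wells for full effect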
# SENP1 inh: SENP1 (human) catalytic domain inhibition | Q9P0U3 | recombinant SENP1 catalytic domain, CyPet-SUMO1-YPet FRET cleavage | inhibition, % at 10 µM | 360,000 compounds, 0.21% hits | AID 624204;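 active = inhibition at least 30% at 10 µM, raw YFP signal under a set limit, fluorescence ratio 0.5 to 1.5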;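 note: 0% = enzyme with DMSO and 100% = no enzyme wells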
# Target sequence (Q9P0U3 419-644 limits assumed): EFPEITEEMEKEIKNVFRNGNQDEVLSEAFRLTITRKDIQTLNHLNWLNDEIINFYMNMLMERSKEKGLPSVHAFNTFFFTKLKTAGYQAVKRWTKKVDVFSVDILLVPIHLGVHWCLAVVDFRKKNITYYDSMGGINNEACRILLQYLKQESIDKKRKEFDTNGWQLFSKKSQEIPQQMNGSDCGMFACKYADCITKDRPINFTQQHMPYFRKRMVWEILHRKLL
#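 material = recombinant human SENP1 catalytic domain, His6-tagged | quantity = 20 pM enzyme | reagent = 25 nM SUMO1 FRET substrate | compound dosing = 10 µM single point, 0.5% DMSO | timing = 50 min enzyme reaction, room temperature, light-protected | detection = FRET, CFP and YFP emission | control set = no-enzyme low, enzyme-DMSO high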
# SENP8 block-2: inhibitors of human SENP8 protease; Q96LD8; recombinant SENP8, Nedd8 substrate fluorescence; inhibition, % at 20 µM; 360,000 compounds, 0.64% hits; AID 602440; in the data active = inhibition mostly above about 40%, no sharp cut-off; inactive = mostly below about 27%
# SENP8 inh conf: confirmation of human SENP8 protease inhibitors | shares compounds with SENP8 block-2 | purified SENP8, Nedd8-AMC/pro-Nedd8 cleavage fluorescence, 30 min | inhibition, % at 25 µM | 1,400 compounds, 15% hits | AID 624319; in the data active = inhibition mostly above about 39%, no sharp cut-off; inactive = mostly below about 34%
# SENP1 inh conf: SENP1 (human) inhibition, single concentration confirmation; shares compounds with SENP1 inh; recombinant SENP1, CyPet-SUMO1-YPet FRET cleavage; inhibition, % at 10 µM; 520 compounds, 34% hits; AID 651678; in the data active = inhibition mostly above about 35%, no sharp cut-off; inactive = mostly below about 32%;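 note: 0% = enzyme with DMSO and 100% = no enzyme control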
# SENP1 kinetic: SENP1 (human) inhibition, kinetic confirmation | inhibition, % at 10 µM | AID 651690 | 520 compounds, 26% hits | shares compounds with SENP1 inh | recombinant SENP1, CyPet-SUMO1-YPet FRET kinetic cleavage; in the data active = inhibition mostly above about 32%, no sharp cut-off; inactive = mostly below about 29%;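 note: 0% = DMSO with enzyme and 100% = no enzyme substrate only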
# Active calls of the source: *; . = no result given. Compounds with a hit are over-represented: about 2.5% of the library has one in this group of screens.
SMILES,SENP8 block-1,SENP6 block,SENP7 block,SENP1 inh,SENP8 block-2,others
CN1CCN(c2cc(N3CCCC3)c([N+](=O)[O-])cc2F)CC1,-1,-13,3,2,45*,SENP8 inh conf=16
c1ccc(-c2[nH]c(-c3ccccc3)[n+](CC3CO3)c2-c2ccccc2)cc1 (stereo unspecified),-9,-10,0,0,-24,
COc1ccc(NP2(=O)NCCCN2)cc1,.,.,.,5,13,
O=c1[nH]c(=S)n(-c2ccc(Br)cc2)c(O)c1C=Nc1ccc(N2CCOCC2)cc1,-6,-2,2,16,14,
O=C1NC(=O)C(CCc2ccncc2)(c2ccccc2)C(=O)N1,-7,-8,-13,0,14,
CCC(C)N=Cc1c(O)n(-c2ccccc2)c(=O)[nH]c1=O (stereo unspecified),7,-2,4,1,20,
O=C(O)c1cccc2c1NC(c1cccc([N+](=O)[O-])c1)C1CC(Sc3ccccc3[N+](=O)[O-])C(Cl)C21 (stereo unspecified),8,16,3,3,31,
CN1C(=O)C(=Cc2ccc(N3CCOCC3)o2)C(=O)N(C)C1=S,3,8,8,66*,38,SENP1 inh conf=4;SENP1 kinetic=3
CCC1(CC)COP(=O)(OCC(Cl)CCl)OC1 (stereo unspecified),.,.,.,3,11,
COc1ccc(P2(=O)Nc3ccccc3N2)cc1,9,24,5,38*,-23,SENP1 inh conf=94*;SENP1 kinetic=60*
O=c1[nH]c(O)c(N=Nc2cc(C(F)(F)F)ccc2Cl)c(=O)[nH]1,-1,-4,5,-8,16,
CCNCCNc1ccc([N+](=O)[O-])c2cccnc12,5,8,9,-9,63*,SENP8 inh conf=19
O=[N+]([O-])c1ccc(N2CCCC2)c2ncccc12,10,34,-3,-33,81*,SENP8 inh conf=27
CCC1CN1P(=O)(N1CCCC1)N1CC1CC (stereo unspecified),.,.,.,-2,6,
CC1=NN=C(c2ccc(N)cc2)c2cc3c(cc2C1)OCO3,-7,-20,1,43*,-132,SENP1 inh conf=6;SENP1 kinetic=-3
Cc1ccc(S(=O)(=O)CC(=O)c2cc(C)c(OC(=O)N(C)C)c(C)c2)cc1,-6,5,3,-1,10,
CN1CCN(c2ccc(N)c(N3CCN(C)CC3)c2)CC1,-8,-32,15,6,51*,SENP8 inh conf=-7
COCCNC(=O)Cn1cc(C(=O)c2ccccc2F)c2ccccc21,-10,15,-5,0,5,
O=C1NC(=O)C(CCc2ccncc2)(Cc2ccc3c(c2)OCO3)C(=O)N1CCc1ccccc1 (stereo unspecified),1,2,12,2,29*,SENP8 inh conf=13
CCN1C(=O)C(=Cc2ccc(N3CCOCC3)o2)C(=O)N(CC)C1=S,5,10,-3,49*,22,SENP1 inh conf=19;SENP1 kinetic=10
Cc1nn(Cc2ccccc2)c(C)c1C(=O)OCC(=O)Nc1ccccc1SCC#N,-1,0,8,48*,4,SENP1 inh conf=5;SENP1 kinetic=4
Cc1ccc2c(c1Cl)NC(C(=O)O)C1CC(Sc3ccccc3[N+](=O)[O-])C(Cl)C21 (stereo unspecified),6,4,3,-1,30,
O=C1NC(=O)C(Sc2ccccc2[N+](=O)[O-])C(=O)N1,4,9,4,32*,40,SENP1 inh conf=14;SENP1 kinetic=16
Cc1cc(C=C2C(=O)N(C)C(=S)N(C)C2=O)c(C)n1-c1cccnc1,-2,2,11,-15,15,
O=C(CCc1ccccc1)N1Cc2cc(N3CCOCC3)ccc2-n2nncc2C1,.,.,.,2,-5,
O=c1[nH]c(=S)[nH]c(O)c1N=Nc1cc(S(=O)(=O)Nc2ccc(Cl)cc2)ccc1Cl,6,17,-2,5,41*,SENP8 inh conf=11
Cc1ccc(-n2c(=O)[nH]c3ccccc3c2=O)cc1[N+](=O)[O-],.,.,.,3,14,
